One data set relates to HepG2. As to the kind of experiment: Antiproliferative activity against human HepG2 cells after 12 hrs by MTT assay. It is filed as functional, cell-based. Particulars: HepG2, 12 h. In general terms: Formazan colour is commonly taken as a measure of viable cells.
In another data set the test system is MCF7. The data set is described as follows: Antiproliferative activity against human MCF7 cells after 12 hrs by MTT assay. It is filed as functional, cell-based. The following applies: MCF7, 12 h.
In a further data set the test system is HeLa. The data set is described as follows: Antiproliferative activity against human HeLa cells after 12 hrs by MTT assay. It counts as functional, cell-based.
Data set [1] in a line: Cytotoxicity against human HEK293T cells for 24 hrs by MTT assay. It counts as cell-based, HEK-293T. The gist of the method:
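293T human kidney epithelial cells exposed to multiple concentrations and viability read by MTT.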

A short description of data set [2]: Antiproliferative activity against mouse B16F10 cells after 12 hrs by MTT assay. It counts as functional, cell-based. Particulars: B16-F10, 12 h.
In data set [3] the target is Epidermal growth factor receptor (Homo sapiens, UniProt P00533). The data set is described as follows: Inhibition of His-tagged EGFR cytoplasmic domain (645-1186 aa) (unknown origin) assessed as inhibition of autophosphorylation by TR-fluorometry.
Data set [4] concerns the target Receptor tyrosine-protein kinase erbB-2 (Homo sapiens, UniProt P04626). As to the kind of experiment: Inhibition of His-tagged human HER-2 cytoplasmic domain (676-1245 aa) (unknown origin) assessed as inhibition of autophosphorylation by TR-fluorometry.

The results in this text go back to ChEMBL document CHEMBL3745647, “Design, synthesis and biological evaluation of pyrazolyl-nitroimidazole derivatives as potential EGFR/HER-2 kinase inhibitors” (Bioorg Med Chem Lett, 2016).

Epidermal growth factor receptor, sequence (P00533 whole entry, the tested form may be a part): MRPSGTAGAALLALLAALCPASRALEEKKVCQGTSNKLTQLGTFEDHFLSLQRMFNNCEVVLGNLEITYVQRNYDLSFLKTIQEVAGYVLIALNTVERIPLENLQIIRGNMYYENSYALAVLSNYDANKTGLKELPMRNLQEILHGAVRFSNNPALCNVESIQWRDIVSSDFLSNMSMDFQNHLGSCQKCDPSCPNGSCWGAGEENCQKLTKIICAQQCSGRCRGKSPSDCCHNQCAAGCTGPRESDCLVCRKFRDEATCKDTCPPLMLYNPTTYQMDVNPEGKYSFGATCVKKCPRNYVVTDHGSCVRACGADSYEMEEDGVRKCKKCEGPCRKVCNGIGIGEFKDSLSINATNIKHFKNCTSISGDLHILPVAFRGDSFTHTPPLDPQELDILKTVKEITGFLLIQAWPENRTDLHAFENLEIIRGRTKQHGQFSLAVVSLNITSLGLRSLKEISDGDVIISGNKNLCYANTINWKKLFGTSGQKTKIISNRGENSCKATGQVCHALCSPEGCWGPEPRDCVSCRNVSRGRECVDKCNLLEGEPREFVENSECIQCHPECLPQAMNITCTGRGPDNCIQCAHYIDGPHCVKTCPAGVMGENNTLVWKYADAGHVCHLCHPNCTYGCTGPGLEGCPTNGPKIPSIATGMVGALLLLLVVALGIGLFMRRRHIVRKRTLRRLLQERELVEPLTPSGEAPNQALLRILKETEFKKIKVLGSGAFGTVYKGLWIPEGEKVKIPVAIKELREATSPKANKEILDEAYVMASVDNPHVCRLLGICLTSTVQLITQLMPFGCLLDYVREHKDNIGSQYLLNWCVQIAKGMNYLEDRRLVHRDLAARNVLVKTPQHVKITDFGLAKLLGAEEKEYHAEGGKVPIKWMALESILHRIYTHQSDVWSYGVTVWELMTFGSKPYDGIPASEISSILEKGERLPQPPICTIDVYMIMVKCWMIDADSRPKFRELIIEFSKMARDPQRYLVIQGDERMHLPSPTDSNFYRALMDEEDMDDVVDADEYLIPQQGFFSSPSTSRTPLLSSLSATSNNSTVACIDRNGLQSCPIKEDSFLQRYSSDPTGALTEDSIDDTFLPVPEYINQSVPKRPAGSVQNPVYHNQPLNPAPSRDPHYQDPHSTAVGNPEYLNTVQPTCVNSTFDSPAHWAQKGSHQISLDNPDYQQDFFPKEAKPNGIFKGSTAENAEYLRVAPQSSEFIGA
Receptor tyrosine-protein kinase erbB-2, sequence (P04626 whole entry, the tested form may be a part): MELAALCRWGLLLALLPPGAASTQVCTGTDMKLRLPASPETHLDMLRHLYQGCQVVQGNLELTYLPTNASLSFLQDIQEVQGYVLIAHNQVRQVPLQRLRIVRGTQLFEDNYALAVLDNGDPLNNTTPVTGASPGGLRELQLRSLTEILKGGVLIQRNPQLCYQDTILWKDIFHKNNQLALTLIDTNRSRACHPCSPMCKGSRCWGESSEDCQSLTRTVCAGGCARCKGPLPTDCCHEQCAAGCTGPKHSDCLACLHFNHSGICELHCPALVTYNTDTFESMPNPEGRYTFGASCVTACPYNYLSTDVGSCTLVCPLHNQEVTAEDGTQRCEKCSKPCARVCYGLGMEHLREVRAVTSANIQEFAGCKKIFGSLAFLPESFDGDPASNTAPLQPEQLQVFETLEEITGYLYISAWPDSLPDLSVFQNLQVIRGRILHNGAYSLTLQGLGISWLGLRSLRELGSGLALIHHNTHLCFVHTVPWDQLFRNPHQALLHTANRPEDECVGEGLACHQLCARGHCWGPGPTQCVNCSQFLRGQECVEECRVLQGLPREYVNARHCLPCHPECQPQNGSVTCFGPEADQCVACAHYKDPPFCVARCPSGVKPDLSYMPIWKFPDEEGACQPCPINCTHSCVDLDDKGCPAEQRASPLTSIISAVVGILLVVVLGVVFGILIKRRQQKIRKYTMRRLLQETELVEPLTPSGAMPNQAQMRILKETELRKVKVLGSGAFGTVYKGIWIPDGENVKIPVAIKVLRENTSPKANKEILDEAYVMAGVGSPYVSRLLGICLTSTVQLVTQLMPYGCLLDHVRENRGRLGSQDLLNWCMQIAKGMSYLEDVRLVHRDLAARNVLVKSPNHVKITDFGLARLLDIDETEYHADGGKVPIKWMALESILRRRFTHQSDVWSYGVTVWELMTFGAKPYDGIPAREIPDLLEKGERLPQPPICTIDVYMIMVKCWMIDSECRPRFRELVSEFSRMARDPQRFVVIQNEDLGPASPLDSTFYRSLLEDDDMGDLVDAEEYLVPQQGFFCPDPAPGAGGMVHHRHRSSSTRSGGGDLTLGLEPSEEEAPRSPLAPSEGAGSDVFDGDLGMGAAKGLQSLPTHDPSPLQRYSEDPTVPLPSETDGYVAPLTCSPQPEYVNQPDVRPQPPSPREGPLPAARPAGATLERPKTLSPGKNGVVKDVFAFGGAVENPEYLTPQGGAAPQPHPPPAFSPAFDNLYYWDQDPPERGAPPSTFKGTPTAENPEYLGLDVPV

`CC(=O)N1N=C(c2ccc([N+](=O)[O-])cc2)CC1c1ccc(C(=O)OC(C)Cn2c([N+](=O)[O-])cnc2C)cc1` (configuration not stated): the IC50 is 3.62 µM with HepG2; 3.33 µM with MCF7; 3.78 µM in the data set with HeLa; 12.2 µM in data set [2]; 1.45 µM in data set [3] (read-out: IC50); 1.45 µM in data set [3] (read-out: pIC50 (converted)). Also, the IC50 in data set [4] worked out at 3.53 µM. This compound had a CC50 at 24 h in data set [1] of 168 µM.
In the case of `CC(=O)N1N=C(c2ccccc2)CC1c1ccc(C(=O)OCCn2c([N+](=O)[O-])cnc2C)cc1` (configuration not stated), the IC50 in the data set on HepG2 was 42.2 µM; with MCF7, 58.2 µM; with HeLa, 48.8 µM; in data set [2], 62.7 µM; in data set [3] (read-out: IC50), 9.58 µM; in data set [3] (read-out: pIC50 (converted)), 9.59 µM. For the same compound, the IC50 in data set [4] was found to be 14 µM.
As to `CC(=O)N1N=C(c2ccc(Cl)cc2)CC1c1ccc(C(=O)OC(C)Cn2c([N+](=O)[O-])cnc2C)cc1` (configuration not stated), the IC50 with HepG2 was 12.2 µM; in the data set with MCF7 it was 8.82 µM; in the data set with HeLa, 15.6 µM; in data set [2] it was 22.2 µM; in data set [3] (read-out: IC50), 9.26 µM; in data set [3] (read-out: pIC50 (converted)) it was 9.27 µM. Moreover, the IC50 in data set [4] worked out at 9.96 µM.
With `COc1ccc(C2=NN(C(C)=O)C(c3ccc(C(=O)OC(C)Cn4c([N+](=O)[O-])cnc4C)cc3)C2)cc1` (configuration not stated), the IC50 is 25.2 µM in the data set with HepG2; 28 µM in the data set on MCF7; 35.1 µM in the data set on HeLa; 40.6 µM in data set [2]; 21.3 µM in data set [3] (read-out: IC50); 21.3 µM in data set [3] (read-out: pIC50 (converted)). In data set [4], the IC50 came to 12 µM.
In the case of `CCOc1ccc(C2=NN(C(C)=O)C(c3ccc(C(=O)OC(C)Cn4c([N+](=O)[O-])cnc4C)cc3)C2)cc1` (configuration not stated), the IC50 in the data set on HepG2 is 38.8 µM; with MCF7 it was 40.6 µM; with HeLa, 47.6 µM; in data set [2], 46.6 µM; in data set [3] (read-out: IC50), 26.9 µM; in data set [3] (read-out: pIC50 (converted)), 27 µM. Also, in data set [4], the IC50 worked out at 18.1 µM.
As to `COc1ccc(C2=NN(C(C)=O)C(c3ccc(C(=O)OCCn4c([N+](=O)[O-])cnc4C)cc3)C2)cc1` (configuration not stated), the IC50 with HepG2 was 15.8 µM; with MCF7 it was 30.2 µM; in the data set with HeLa, 27.9 µM; in data set [2], 36.2 µM; in data set [3] (read-out: IC50) it was 8.54 µM; in data set [3] (read-out: pIC50 (converted)), 8.55 µM. Moreover, the IC50 in data set [4] worked out at 17.3 µM.
Take `CC(=O)N1N=C(c2ccc(F)cc2)CC1c1ccc(C(=O)OCCn2c([N+](=O)[O-])cnc2C)cc1` (configuration not stated): the IC50 in the data set with HepG2 worked out at 1.89 µM; in the data set with MCF7 it was 1.67 µM; in the data set with HeLa it was 2.45 µM; in data set [2] it was 4.19 µM; in data set [4], 4.07 µM. For the same compound, it took 118 µM to reach half-maximal cytotoxicity in data set [1] (CC50 at 24 h).
On to `CC(=O)N1N=C(c2ccc(C)cc2)CC1c1ccc(C(=O)OC(C)Cn2c([N+](=O)[O-])cnc2C)cc1` (configuration not stated), for which the IC50 was 58.1 µM with HepG2; 92.1 µM with MCF7; 72.1 µM in the data set on HeLa; over 100 µM in data set [2]; 25.6 µM in data set [3] (read-out: IC50); 25.6 µM in data set [3] (read-out: pIC50 (converted)). For the same compound, the IC50 in data set [4] is 18.9 µM.
For the compound `CC(=O)N1N=C(c2ccc(Cl)cc2)CC1c1ccc(C(=O)OCCn2c([N+](=O)[O-])cnc2C)cc1` (configuration not stated), the IC50 in the data set with HepG2 was 3.31 µM; in the data set on MCF7, 2.27 µM; with HeLa, 4.13 µM; in data set [2], 4.82 µM; in data set [3] (read-out: IC50), 7.37 µM; in data set [3] (read-out: pIC50 (converted)) it was 7.38 µM. In addition, the IC50 in data set [4] amounted to 4.1 µM. In data set [1], it took 138 µM to reach half-maximal cytotoxicity (CC50 at 24 h).
For the compound `CS(=O)(=O)CCNCc1ccc(-c2ccc3ncnc(Nc4ccc(OCc5cccc(F)c5)c(Cl)c4)c3c2)o1` [LAPATINIB], the IC50 in the data set on HepG2 came out at 0.27 µM; in the data set with MCF7 it was 0.47 µM; in the data set on HeLa, 0.12 µM; in data set [2], 0.21 µM. Further, the midpoint of cytotoxicity in data set [1], the CC50 at 24 h, lay at 123 µM.
Take `CC(=O)N1N=C(c2ccc(Br)cc2)CC1c1ccc(C(=O)OCCn2c([N+](=O)[O-])cnc2C)cc1` (configuration not stated): the IC50 in the data set on HepG2 is 3.82 µM; in the data set with MCF7, 5.56 µM; in the data set on HeLa, 2.82 µM; in data set [2], 13.1 µM; in data set [3] (read-out: IC50), 4.13 µM; in data set [3] (read-out: pIC50 (converted)), 4.13 µM. The IC50 in data set [4] came to 3.45 µM.
For `C#Cc1cccc(Nc2ncnc3cc(OCCOC)c(OCCOC)cc23)c1` [ERLOTINIB], the CC50 at 24 h in data set [1] is 105 µM.
Regarding `CC(=O)N1N=C(c2ccc(C(F)(F)F)cc2)CC1c1ccc(C(=O)OC(C)Cn2c([N+](=O)[O-])cnc2C)cc1` (configuration not stated), the IC50 with HepG2 was 2.21 µM; in the data set with MCF7 it was 2.18 µM; in the data set on HeLa, 0.42 µM; in data set [2], 5.87 µM; in data set [3] (read-out: IC50) it was 6.67 µM; in data set [3] (read-out: pIC50 (converted)), 6.68 µM. In data set [4], the IC50 stood at 5.62 µM. Moreover, the 50% cytotoxic concentration (CC50) at 24 h in data set [1] is 92.6 µM.
For `CC(=O)N1N=C(c2ccc(I)cc2)CC1c1ccc(C(=O)OCCn2c([N+](=O)[O-])cnc2C)cc1` (configuration not stated), the IC50 with HepG2 is 6.28 µM; with MCF7 it was 4.85 µM; in the data set with HeLa, 7.53 µM; in data set [2], 11.8 µM; in data set [3] (read-out: IC50), 1.26 µM; in data set [3] (read-out: pIC50 (converted)), 1.26 µM. For the same compound, the IC50 in data set [4] amounted to 2.75 µM.
With `CC(=O)N1N=C(c2ccc(F)cc2)CC1c1ccc(C(=O)OC(C)Cn2c([N+](=O)[O-])cnc2C)cc1` (configuration not stated), the IC50 was 8.89 µM in the data set with HepG2; 5.21 µM in the data set with MCF7; 7.42 µM in the data set with HeLa; 15.5 µM in data set [2]; 6.58 µM in data set [3] (read-out: IC50); 6.59 µM in data set [3] (read-out: pIC50 (converted)). In addition, the IC50 in data set [4] came to 8.54 µM.
On to `CC(=O)N1N=C(c2ccc(C)cc2)CC1c1ccc(C(=O)OCCn2c([N+](=O)[O-])cnc2C)cc1` (configuration not stated), for which the IC50 was 50.2 µM in the data set on HepG2; 70.7 µM in the data set with MCF7; 76.8 µM in the data set on HeLa; over 100 µM in data set [2]; 10.9 µM in data set [3] (read-out: IC50); 10.9 µM in data set [3] (read-out: pIC50 (converted)). Further, in data set [4], the IC50 was determined as 13.2 µM.
Regarding `CC(=O)N1N=C(c2ccc(I)cc2)CC1c1ccc(C(=O)OC(C)Cn2c([N+](=O)[O-])cnc2C)cc1` (configuration not stated), the IC50 in the data set with HepG2 was 9.98 µM; in the data set on MCF7 it was 9.77 µM; in the data set with HeLa, 25.6 µM; in data set [2], 19.1 µM; in data set [3] (read-out: IC50) it was 10.7 µM; in data set [3] (read-out: pIC50 (converted)), 10.7 µM. In addition, the IC50 in data set [4] turned out to be 12.7 µM.
With `CC(=O)N1N=C(c2ccc([N+](=O)[O-])cc2)CC1c1ccc(C(=O)OCCn2c([N+](=O)[O-])cnc2C)cc1` (configuration not stated), the IC50 is 1.75 µM with HepG2; 1.13 µM in the data set with MCF7; 0.15 µM in the data set on HeLa; 0.38 µM in data set [2]; 0.6 µM in data set [3] (read-out: IC50); 0.601 µM in data set [3] (read-out: pIC50 (converted)). Moreover, in data set [4], the IC50 is 2.06 µM. In data set [1], it took 78.8 µM to reach half-maximal cytotoxicity (CC50 at 24 h).
For the compound `CCOc1ccc(C2=NN(C(C)=O)C(c3ccc(C(=O)OCCn4c([N+](=O)[O-])cnc4C)cc3)C2)cc1` (configuration not stated), the IC50 is 19.3 µM with HepG2; 20.6 µM with MCF7; 31.4 µM with HeLa; 38.9 µM in data set [2]; 15.2 µM in data set [3] (read-out: IC50); 15.2 µM in data set [3] (read-out: pIC50 (converted)). The IC50 in data set [4] was found to be 14.9 µM.
With `CC(=O)N1N=C(c2ccc(Br)cc2)CC1c1ccc(C(=O)OC(C)Cn2c([N+](=O)[O-])cnc2C)cc1` (configuration not stated), the IC50 in the data set on HepG2 is 9.02 µM; with MCF7, 8.92 µM; with HeLa it was 11.8 µM; in data set [2], 10.8 µM; in data set [3] (read-out: IC50), 5.96 µM; in data set [3] (read-out: pIC50 (converted)), 5.97 µM. In data set [4], the IC50 amounted to 8.27 µM.
As to `CC(=O)N1N=C(c2ccccc2)CC1c1ccc(C(=O)OC(C)Cn2c([N+](=O)[O-])cnc2C)cc1` (configuration not stated), the IC50 is 43.8 µM with HepG2; 49.9 µM with MCF7; 45.2 µM in the data set on HeLa; 68.2 µM in data set [2]; 12.2 µM in data set [3] (read-out: IC50); 12.2 µM in data set [3] (read-out: pIC50 (converted)). Also, in data set [4], the IC50 is 17 µM.

A word on the CC50: it is the concentration at which the toxic effect on the cells reaches its halfway point. A low value points to greater toxicity to the cells.
